Laboratory results as given in ChEMBL document CHEMBL1128705, “[[[(Thienylcarbonyl)alkyl]oxy]phenyl]- and [[[(pyrrylcarbonyl)alkyl]oxy]phenyl]oxazoline derivatives with potent and selective antihuman rhinovirus activity” (J Med Chem, 1995).
Values after ≈ are worked out from the molar mass of the structure shown.

Columns and labels:
[1] = test system: Human rhinovirus sp.; assay: In vitro concentration required to achieve 50% protection of HeLa cells from HRV-14 induced cytopathic effect; type: functional, organism-based
Method in brief: (§1)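 HeLa-Ohio cells (20 000/well) are seeded in D-MEM with 2% FCS, 30 mM MgCl2 and 15 µg/mL DEAE-dextran, then grown overnight at 37 °C, 5% CO2, to a subconfluent monolayer. Compound dilutions (from 200× DMSO stocks) are added with HRV at 200–2000 PFU/monolayer, dosed to give full CPE in 72 h. Plates are held at 33 °C and viability is read by MTT. EC50 is the concentration giving 50% protection.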

[2] = test system: HeLa; assay: In vitro concentration required to achieve 50% protection of HeLa cells from HRV-2 induced cytopathic effect; type: functional, cell-based; conditions: Homo sapiens; method in brief: as §1
[3] = test system: HeLa; assay: In vitro concentration required to reduce the viability of mock-infected HeLa cells by 50%; type: functional; conditions: Homo sapiens
Method in brief: (§2)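 Cytotoxicity run alongside the antiviral assay on mock-infected HeLa-Ohio cells. Compounds are taken from 200× DMSO stocks and serially diluted in maintenance medium. Cells are incubated 72 h at 37 °C and viability is read by MTT. CC50 is the concentration that reduces viability by 50%.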

[4] = test system: Human rhinovirus sp.; assay: In vitro concentration which inhibits 80% of serotypes tested; type: functional
Method in brief: (§3)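 CPE-inhibition MTT assay in HeLa-Ohio cells (30 mM MgCl2, 15 µg/mL DEAE-dextran, 2% FCS), infected at 200–2000 PFU/monolayer and incubated at 33 °C. MIC80 is the concentration inhibiting 80% of the serotypes tested.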

[5] = test system: HeLa; assay: Compound concentration required to reduce the viability of mock-infected HeLa cells by 50%, was reported.; type: functional; conditions: Homo sapiens; method in brief: as §2
[6] = test system: Human rhinovirus sp.; assay: Compound concentration which inhibits 80% of serotypes tested, was reported.; type: functional; method in brief: as §3
[7] = test system: HeLa; assay: In vitro concentration required to reduce the viability of mock-infected HeLa cells by 50%, was reported.; type: functional; conditions: Homo sapiens; method in brief: as §2

SMILES | EC50 [1] | EC50 [2] | CC50 [3] | MIC80 [4] | CC50 [5] | MIC80 [6] | CC50 [7]
CCOC(=O)c1ccc(OCCCCC(=O)c2ccc(C)o2)cc1 | 2.42 µM | 0.91 µM | 65 µM |  |  |  | 
CCOC(=O)c1ccc(OCCCCC(=O)c2ccc(Cl)s2)cc1 | 0.54 µM | 0.08 µM | 273 µM | 2.18 µM (≈ 0.8 µg/mL) |  |  | 
Cn1cc(C(=O)CCCCOc2ccc(C(=O)O)cc2)cc1C=O | > 30.9 µM | > 30.9 µM |  |  | > 303 µM | > 30.9 µM | 
O=C(CCCCOc1ccc(C2=NCCO2)cc1)c1ccc[nH]1 | 8.01 µM | 3.2 µM | > 320 µM | > 32 µM |  |  | 
Clc1ccc(CCCCCOc2ccc(C3=NCCO3)cc2)s1 | 2.85 µM | 2.57 µM | 71 µM | 21.4 µM (≈ 7.5 µg/mL) |  |  | 
O=C(CCCCOc1ccc(C2=NCCO2)cc1)c1ccc(Cl)s1 | 0.13 µM | 0.81 µM | > 271 µM | > 27.1 µM |  |  | 
c1ccn(CCCCCOc2ccc(C3=NCCO3)cc2)c1 | > 31.9 µM | 1.43 µM | 159 µM | 15.9 µM (≈ 4.75 µg/mL) |  |  | 
Cc1csc(C(=O)CCCCOc2ccc(C(=O)O)cc2)c1 | > 31.4 µM | > 31.4 µM | > 314 µM | > 31.4 µM |  |  | 
CCOC(=O)c1ccc(OCCCCC(=O)c2cc(C)[nH]c2C)cc1 | 18.9 µM | 1.17 µM | 204 µM | > 29 µM |  |  | 
Cc1ccc(C(=O)CCCCOc2ccc(C(=O)O)cc2)s1 | > 31.4 µM | > 31.4 µM | > 314 µM | > 31.4 µM |  |  | 
Cc1ccc(C(=O)CCCCOc2ccc(C3=NCCO3)cc2)s1 | 0.14 µM | 1.31 µM | 146 µM | 9.04 µM (≈ 3.1 µg/mL) |  |  | 
CCOC(=O)c1ccc(OCCCC(=O)c2ccc(C)s2)cc1 | > 30.1 µM | 10.6 µM | > 301 µM | > 30.1 µM |  |  | 
Cc1ccc(CCCCCOc2ccc(C3=NCCO3)cc2)s1 | 11.5 µM | 2.58 µM | > 303 µM | > 30.4 µM |  |  | 
Cc1cc(C(=O)CCCCOc2ccc(C3=NCCO3)cc2)c(C)n1C | 11.3 µM | > 28.2 µM | 141 µM | > 28.2 µM |  |  | 
Cc1ccsc1C(=O)CCCCOc1ccc(C(=O)O)cc1 | > 31.4 µM | > 31.4 µM | > 314 µM | > 31.4 µM |  |  | 
Cc1ccc(C(=O)CCCOc2ccc(C3=NCCO3)cc2)s1 | 22.7 µM | 15.2 µM |  | > 30.3 µM |  |  | 
Cc1ccc(C(=O)CCCCOc2ccc(C(=O)NCCO)cc2)o1 | > 30.6 µM | > 30.6 µM | > 305 µM | > 30.6 µM |  |  | 

SMILES | EC50 [1] | EC50 [2] | CC50 [3] | MIC80 [4] | CC50 [5] | MIC80 [6] | CC50 [7]
Cc1csc(C(=O)CCCCOc2ccc(C3=NCCO3)cc2)c1 | 0.87 µM | 2.91 µM | 73 µM | 14.6 µM (≈ 5.01 µg/mL) |  |  | 
CCOC(=O)c1ccc(OCCCCC(=O)c2cc(C)cs2)cc1 | 5.78 µM | 2.89 µM | > 289 µM |  |  |  | 
Cc1cc(C(=O)CCCCOc2ccc(C3=NCCO3)cc2)c(C)[nH]1 | > 29.4 µM | > 29.4 µM | 205 µM | > 29.4 µM |  |  | 
CCOC(=O)c1ccc(OCCCCCc2ccc(C)s2)cc1 | 7.16 µM | 1.59 µM | 301 µM | 14.3 µM (≈ 4.76 µg/mL) |  |  | 
CCOC(=O)c1ccc(OCCCCC(=O)c2cc[nH]c2)cc1 | 13.3 µM | 11 µM | > 317 µM | 19.5 µM (≈ 6.14 µg/mL) |  |  | 
CCOC(=O)c1ccc(OCCCCCc2ccc(Cl)s2)cc1 | 9.15 µM | 1.84 µM | > 284 µM | 18.3 µM (≈ 6.45 µg/mL) |  |  | 
CCOC(=O)c1ccc(OCCCCC(=O)c2cc(C)n(C)c2C)cc1 | 16.8 µM | 2.28 µM | 56 µM | > 28 µM |  |  | 
CCOC(=O)c1ccc(OCCCCC(=O)c2ccc(C)s2)cc1 | 0.29 µM | 0.06 µM | > 289 µM | 2.31 µM (≈ 0.8 µg/mL) |  |  | 
c1cc(C2=NCCO2)ccc1OCCCCCN1CCCC1 | > 33.1 µM | > 33.1 µM | 165 µM | > 33.1 µM |  |  | 
Cn1cccc1C(=O)CCCCOc1ccc(C2=NCCO2)cc1 | 3.68 µM | > 30.7 µM |  | > 30.7 µM |  |  | > 306 µM
O=C(O)c1ccc(OCCCCC(=O)c2ccc(Cl)s2)cc1 | > 29.5 µM | > 29.5 µM | > 295 µM | > 29.5 µM |  |  | 
CCOC(=O)c1ccc(OCCCCC(=O)c2cc(C=O)n(C)c2)cc1 | 1.96 µM | 0.67 µM |  |  | 56 µM | 8.4 µM (≈ 3 µg/mL) | 
Cc1ccsc1C(=O)CCCCOc1ccc(C2=NCCO2)cc1 | 1.46 µM | 29.2 µM | 291 µM | > 29.1 µM |  |  | 
O=C(CCCCOc1ccc(C2=NCCO2)cc1)c1cc[nH]c1 | > 32 µM | > 32 µM | > 320 µM | > 32 µM |  |  | 
CCOC(=O)c1ccc(OCCCCC(=O)c2sccc2C)cc1 | > 28.9 µM | 6.94 µM | 202 µM | 20.8 µM (≈ 7.21 µg/mL) |  |  | 
Cn1cc(C(=O)CCCCOc2ccc(C3=NCCO3)cc2)cc1C=O | > 28.2 µM | > 28.2 µM |  |  | > 282 µM | > 28.2 µM | 
Cc1cc(CCCCCCCOc2ccc(C3=NCCO3)cc2)on1 [DISOXARIL] | 1.76 µM | 2.35 µM |  |  | 37 µM | 3.51 µM (≈ 1.2 µg/mL) | 
